Results on two molecules are retold here after publication PMC4267294 (RSC advances, 2014).

Data set [1] can be described thus: Optical/chemical stability of fluorophores in 100% warm serum. The class given is in vitro ADME, bovine. The conditions noted are these: 24 h. A digest of the protocol: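 Test fluorophores (10 mM DMSO stock, 100 μM working solution) were diluted into 100% FBS buffered with 50 mM HEPES, pH 7.4, and held at 37 °C. Optical stability was followed over time to 24 h by absorbance and fluorescence spectra, under 770 nm laser excitation at 10 mW.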

Data set [2] is described as follows: Stability. The class given is in vitro ADME, bovine. Conditions: fluorophore conjugated with a small molecule ligand, 24 h.
Data set [3] in a line: In vivo biodistribution and clearance in rodents after intravenous injection. Also on record: species or system CD-1 mice and SD rats. The conditions noted are these: rodent, 4 h post-injection. A digest of the protocol:
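Male CD-1 mice (≈25 g) and male Sprague-Dawley rats (≈250 g) were anaesthetised with ketamine 100 mg/kg plus xylazine 10 mg/kg i.p. They received test compound i.v. (mice 25 nmol, rats 100 nmol) and were imaged 4 h later on the FLARE NIR system (760 nm excitation, 11.0 mW/cm2; 810 ± 20 nm emission). Organ signal-to-background was calculated against surrounding muscle, with ≥3 animals per time point, mean ± s.d.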

A short description of data set [4]: 100% FBS supplemented with 50 mM HEPES, pH 7.4. The conditions noted are these: fetal bovine, 37 °C, up to 24 h.

Molecule `CC1(C)C(/C=C/C2=C(c3ccc(CCC(=O)O)cc3)C(=C/C=C3/N(CCC[N+](C)(C)C)c4ccc(S(=O)(=O)O)cc4C3(C)C)/CCC2)=[N+](CCC[N+](C)(C)C)c2ccc(S(=O)(=O)O)cc21` [ZW800-1C] yielded a serum stability in data set [1] above 99%. Besides, in data set [2], the “stable form maintained in warm serum” value is above 98%. Moreover, in data set [3], the renal excretion is above 80%.
Take Cyclo(Arg-Gly-Asp-D-Tyr-Lys): in data set [4], the fragment found result is “hydrolyzed form of cRGD-ZW800-1A, 24 h” and the not cleaved is >98%, 24 h.
